# ChEMBL document CHEMBL1799933, “Discovery of a selective allosteric M1 receptor modulator with suitable development properties based on a quinolizidinone carboxylic acid scaffold” (J Med Chem, 2011)
# Positions count from the first letter of the chain named. Calls of active or inactive are those of the source. No cut-off for these calls is given here.
# Tests used:
# [1] = target: T1, Muscarinic acetylcholine receptor M1 (Homo sapiens) (UniProt P11229); assay: Agonist activity at human muscarinic M1 receptor expressed in CHONFAT cells assessed as enhancement of acetylcholine-induced calcium mobilization preincubated for 4 mins measured after 1 hr by FLIPR assay; assay type: functional, cell-based
# T1 sequence (whole entry): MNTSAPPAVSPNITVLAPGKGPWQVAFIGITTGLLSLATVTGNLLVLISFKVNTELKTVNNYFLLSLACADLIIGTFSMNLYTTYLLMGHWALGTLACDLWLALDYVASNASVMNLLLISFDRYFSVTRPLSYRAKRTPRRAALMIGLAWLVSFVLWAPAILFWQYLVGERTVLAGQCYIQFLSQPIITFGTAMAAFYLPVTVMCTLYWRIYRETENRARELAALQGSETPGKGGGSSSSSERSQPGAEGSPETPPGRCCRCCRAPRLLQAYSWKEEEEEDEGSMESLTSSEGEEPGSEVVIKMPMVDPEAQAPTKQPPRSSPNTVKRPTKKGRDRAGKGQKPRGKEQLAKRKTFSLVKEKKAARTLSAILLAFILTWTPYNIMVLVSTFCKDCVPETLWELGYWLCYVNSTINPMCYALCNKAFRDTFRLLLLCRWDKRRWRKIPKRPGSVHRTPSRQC
# Method in brief: (§1)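 CHO-NFAT cells expressing the named muscarinic receptor (human M1–M4; rhesus, dog or rat M1 in CHO-K1) were plated at 25,000 cells/well and grown overnight at 37 °C, 6% CO2. Cells were loaded with 1 μM Fluo-4AM for 1 h, washed, and preincubated 4 min with serially diluted compound (final DMSO 0.67%). They were then stimulated 4 min with an EC20 of ACh, and Ca2+ flux was read by FLIPR384.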
# Mus musculus [2] = assay: Antiamnesic activity against scopolamine-induced dementia in B6SJL mouse assessed as increase in freezing behavior at 10 mg/kg, ip after 24 hrs; assay type: functional, organism-based; parameters: dose 10 mg/kg
# Method in brief: (§2)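 Male B6SJL mice, 10 weeks old and naive (n = 12–16/group), were given compound IP in 5% beta-cyclodextrin and/or scopolamine 0.3 mg/kg in 0.9% saline 30 min before training. Training was 2 tone (3 kHz, 85 dB, 30 s)–footshock (0.5 mA, 1 s) pairings 2 min apart. Freezing in the same chamber was video-scored 24 h later.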
# Mus musculus [3] = assay: Antiamnesic activity against scopolamine-induced dementia in ip dosed B6SJL mouse assessed as increase in freezing behavior at 3 uM plasma concentration; assay type: functional, organism-based
# [4] = target: T1, Muscarinic acetylcholine receptor M1 (Homo sapiens); assay: Positive allosteric modulation of human muscarinic M1 receptor expressed in CHONFAT cells assessed as potentiation of acetylcholine-induced calcium mobilization at 1 uM preincubated for 4 mins measured after 1 hr by FLIPR assay relative to control; assay type: functional, cell-based
# Method in brief: (§3)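 CHO-NFAT cells expressing human M1, 25,000 cells/well, grown overnight at 37 °C, 6% CO2. Washed in HBSS with 20 mM Hepes, 2.5 mM probenecid, 0.1% BSA, then loaded with 1 μM Fluo-4AM for 1 h at 37 °C. Compound preincubated 4 min (final DMSO 0.67%), then serially diluted ACh added for 4 min. Ca2+ flux read by FLIPR384; fold leftward shift of the ACh dose-response curve.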
# [5] = target: T2, Muscarinic acetylcholine receptor M1 (Rattus norvegicus) (UniProt P08482); assay: Agonist activity at rat muscarinic M1 receptor expressed in CHOK1 cells assessed as potentiation of acetylcholine-induced calcium mobilization preincubated for 4 mins measured after 1 hr by FLIPR assay; assay type: functional, cell-based; details: CHO-K1; method in brief: as §1
# T2 sequence (whole entry): T1 sequence (whole entry) with A5V, T254S, P309S, R320K, A337G, I413V
# [6] = Ratio of drug level in cerebrospinal fluid to fraction unbound level in plasma of Sprague-Dawley rat at 10 mg/kg, po; assay type: ADME, organism-based; parameters: dose 10 mg/kg, route oral; details: in vivo
# Mus musculus [7] = assay: Antiamnesic activity against scopolamine-induced dementia in B6SJL mouse assessed as increase in freezing behavior at 30 mg/kg, ip after 24 hrs; assay type: functional, organism-based; parameters: dose 30 mg/kg; method in brief: as §2
# [8] = target: T3, Muscarinic acetylcholine receptor M1 (Mus musculus) (UniProt P12657); assay: Agonist activity at mouse muscarinic M1 receptor expressed in CHOK1 cells assessed as potentiation of acetylcholine-induced calcium mobilization preincubated for 4 mins measured after 1 hr by FLIPR assay; assay type: functional, cell-based; details: CHO-K1
# T3 sequence (whole entry): T1 sequence (whole entry) with A5V, T254S, R320K, A337G, I413V
# Method in brief: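 CHO-NFAT cells (CHO-K1 background) expressing mouse M1, plated 25,000/well, grown overnight at 37 °C, 6% CO2. Cells washed in HBSS with 20 mM Hepes, 2.5 mM probenecid, 0.1% BSA, then loaded with 1 μM Fluo-4AM for 1 h at 37 °C. Compound (final 0.67% DMSO) preincubated 4 min, then stimulated 4 min with EC20 ACh. Ca2+ flux read on FLIPR384.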
# [9] = Agonist activity at dog muscarinic M1 receptor expressed in CHOK1 cells assessed as potentiation of acetylcholine-induced calcium mobilization preincubated for 4 mins measured after 1 hr by FLIPR assay; assay type: functional, Canis lupus familiaris, CHO-K1; method in brief: as §1
# [10] = Clearance in dog at 3 mg/kg, po and 1 mg/kg, iv; assay type: ADME, organism-based, Canis lupus familiaris; details: in vivo
# Method in brief: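 Dog PK, n = 2 animals. Given orally at 3 mg/kg and intravenously at 1 mg/kg. Interanimal variability under 20% for all values.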
# [11] = Clearance in rhesus monkey; assay type: ADME, organism-based, Macaca mulatta; details: in vivo
# [12] = target: T1, Muscarinic acetylcholine receptor M1 (Homo sapiens); assay: Positive allosteric modulation of human muscarinic M1 receptor expressed in CHONFAT cells assessed as potentiation of acetylcholine-induced calcium mobilization at 0.1 uM preincubated for 4 mins measured after 1 hr by FLIPR assay relative to control; assay type: functional, cell-based; method in brief: as §3
smiles,measurement,setting,value
N#CC1(c2ccccn2)CCN(Cc2cc(C(=O)O)c(=O)n3ccccc23)CC1 [MSD-M1PAM],IP,[1],135 nM
same,Activity,Mus musculus [2],Active
same,Activity,Mus musculus [3],Active
same,fold change (FC),[4],146
same,IP,[5],89 nM
same,Ratio,[6],0.3
same,Activity,Mus musculus [7],Active
same,IP,[8],69 nM
same,IP,[9],100 nM
same,clearance,[10],7.4 mL/min/kg
same,clearance,[11],17 mL/min/kg
same,fold change (FC),[12],3
